Compound activity deposited in PubChem by Johns Hopkins Ion Channel Center.
The list is not random: actives were taken first. Their share in the collection is about 3.7%.
hERG protect = hERG (human) protection from proarrhythmic block; AID 1511; 310,000 tested, 0.51% active; Q12809; CHO-hERG, FluxOR thallium flux, dofetilide IC70 present; activation (rescue from dofetilide block), less the hit threshold, % at 10 µM;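 active = activation above the mean of controls blocked by dofetilide plus 5 SD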;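 also: thallium influx through hERG after potassium depolarization seen as dye fluorescence rise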
Target sequence (Q12809 whole entry, looked up): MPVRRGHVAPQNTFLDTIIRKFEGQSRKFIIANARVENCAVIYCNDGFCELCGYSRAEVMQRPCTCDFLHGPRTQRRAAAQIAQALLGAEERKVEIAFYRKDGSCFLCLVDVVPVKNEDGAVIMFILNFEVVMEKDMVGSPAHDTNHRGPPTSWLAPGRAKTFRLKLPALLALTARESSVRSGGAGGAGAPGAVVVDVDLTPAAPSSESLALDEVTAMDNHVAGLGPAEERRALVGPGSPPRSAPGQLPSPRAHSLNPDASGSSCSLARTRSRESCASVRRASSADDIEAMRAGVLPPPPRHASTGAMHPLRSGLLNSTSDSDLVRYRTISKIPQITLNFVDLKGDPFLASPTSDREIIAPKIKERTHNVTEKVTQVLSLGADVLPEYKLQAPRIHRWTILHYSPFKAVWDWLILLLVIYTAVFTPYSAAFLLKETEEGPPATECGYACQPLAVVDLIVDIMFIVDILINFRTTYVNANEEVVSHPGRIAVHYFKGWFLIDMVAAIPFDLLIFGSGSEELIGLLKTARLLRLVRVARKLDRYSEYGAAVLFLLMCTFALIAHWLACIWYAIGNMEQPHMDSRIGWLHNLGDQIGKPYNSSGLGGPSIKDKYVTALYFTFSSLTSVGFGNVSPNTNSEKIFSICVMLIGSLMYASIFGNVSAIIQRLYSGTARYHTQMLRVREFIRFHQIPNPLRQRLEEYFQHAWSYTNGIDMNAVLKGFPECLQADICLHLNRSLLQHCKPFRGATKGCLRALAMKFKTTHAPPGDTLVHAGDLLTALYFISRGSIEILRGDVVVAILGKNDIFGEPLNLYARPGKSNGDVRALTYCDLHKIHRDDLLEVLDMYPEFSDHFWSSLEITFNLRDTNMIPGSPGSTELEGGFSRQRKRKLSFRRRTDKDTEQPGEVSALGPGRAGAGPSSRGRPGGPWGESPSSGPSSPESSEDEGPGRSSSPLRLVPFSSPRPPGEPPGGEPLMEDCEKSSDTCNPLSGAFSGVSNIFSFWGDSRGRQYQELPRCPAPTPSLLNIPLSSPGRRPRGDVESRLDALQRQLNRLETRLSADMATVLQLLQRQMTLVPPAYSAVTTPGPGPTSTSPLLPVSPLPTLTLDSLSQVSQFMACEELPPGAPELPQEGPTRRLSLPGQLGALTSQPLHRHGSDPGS
KCNQ1 act = human KCNQ1 channel potentiation or activation | P51787 | CHO-K1 KCNQ1, thallium flux FluxOR fluorescence; active compounds read high | B-score at 10 µM | 310,000 tested, 0.35% active | AID 2648;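 active = fluorescence ratio B-score, a plate-corrected score, at least three library SD, with initial intensity B-score within 5 SD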
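Assay system: CHO-K1 cells stably expressing KCNQ1. Medium: assay buffer for compound exposure, DMSO matched across wells. Timing: 37 °C overnight plating, 90-min dark dye load, 20-min compound pretreatment. Signal: kinetic FluxOR fluorescence, 10 s baseline plus 110 s post-stimulus.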
KCNK3 inh = human KCNK3 channel inhibition, primary screen. CHO-KCNK3 thallium flux, FluxOR fluorescence; active compounds read low. 340,000 tested, 0.84% active. AID 602410. O14649. B-score at 10 µM;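 active = B-score under library mean minus 4 SD, starting fluorescence ratio at most library mean plus 5 SD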;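 also: more negative B-score means stronger inhibition of thallium flux through KCNK3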
KCNK9 block = blocks the human KCNK9 two-pore domain potassium channel; Q9NPC2; HEK293 KCNK9, FluxOR thallium flux fluorescence; active compounds read low; B-score at 10 µM; 310,000 tested, 1.2% active; AID 488922;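 active = ratio B-score over 3 SD below the library mean, with starting fluorescence within 5 SD of its mean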;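 also: negative B-score means less thallium flux so channel inhibition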
KCNQ1 block = inhibitors of human KCNQ1 potassium channel; 310,000 tested, 1.3% active; B-score at 10 µM; CHO-K1 KCNQ1, FluxOR thallium flux fluorescence; active compounds read high;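 active = compounds whose thallium flux B-score, printed positive for inhibition, exceeds three library SD while starting fluorescence stays within three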;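 also: channel opened by potassium depolarization with thallium stimulus after 20 min compound exposure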
Kir21 inh = inhibitors of mouse Kir2.1 inward-rectifier potassium channel. 310,000 tested, 0.85% active. B-score at 10 µM. HEK293-Kir2.1, FluxOR thallium flux fluorescence; active compounds read low;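 active = fluorescence ratio B-score at or below minus 3 SD of library scores, with starting-brightness B-score within 2 SD, cut at about -4.2 in these data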;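 also: channel flux triggered by added potassium and thallium sulfate stimulus; B-score of peak minus minimum fluorescence over baseline after thallium stimulus; more negative B-score means stronger Kir2.1 block with less thallium influx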
KCNK9 inh conf = human KCNK9 inhibitor confirmation. shares compounds with KCNK9 block. HEK293 KCNK9 cells, FluxOR thallium flux fluorescence. inhibition, % at 10 µM. 4,900 tested, 43% active;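 active = thallium signal inhibited by more than 5 SD of the compound-free buffer control wells, on both duplicate plates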;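 also: 0% = assay buffer control wells without compound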
Kir2-1 spec = selectivity of KCNK9 modulators against mouse Kir2.1 | shares compounds with KCNK9 block | Kir2.1 cells, FluxOR thallium flux fluorescence | inhibition, % at 10 µM | 4,900 tested, 4% active;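 active = thallium signal drop more than 5 SD beyond the mean of the no-compound control wells, seen in both duplicate plates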;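 also: signal is fluorescence rise after thallium addition divided by baseline fluorescence; plate controls were assay buffer only for no effect and full block by chlorpromazine control for full effect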
KCNK9 uninduced = non-induced cell nonspecific activity of KCNK9 modulators. shares compounds with KCNK9 block. inhibition, % at 10 µM. 4,900 tested, 40% active. non-induced KCNK9-HEK293, FluxOR thallium flux. AID 492997;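 active = thallium signal drop beyond 5 SD of the untreated control mean, on both duplicate plates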;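 also: plate controls were buffer only IC0 wells for no effect and SID17386958 at its maximal inhibitory level for full effect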
An asterisk follows results filed as active.

For CC(C)c1ccc(C2C3=C(COC3=O)Nc3cc4c(cc32)OCO4)cc1 (stereo unspecified) the results were hERG protect -17, KCNQ1 act inactive, KCNK3 inh inactive, KCNK9 block -9.4*, KCNQ1 block inactive, Kir21 inh 1.1, KCNK9 inh conf inactive, Kir2-1 spec inactive and KCNK9 uninduced inactive.
`CC(=O)Nc1nc(=S)ss1` gave hERG protect -8, KCNQ1 act inactive, KCNK3 inh inactive, KCNK9 block inactive, KCNQ1 block inactive and Kir21 inh -0.1.
For CCC(=O)N(CCC(Cc1ccccc1)c1ccco1)Cc1ccco1 (stereo unspecified) the results were hERG protect -23, KCNQ1 act inactive, KCNK3 inh inactive, KCNK9 block -9.9*, KCNQ1 block inactive, Kir21 inh -12*, KCNK9 inh conf 46%*, Kir2-1 spec 50%* and KCNK9 uninduced 36%*.
For O=C(Oc1ccc2ccc(=O)oc2c1)c1ccccc1 the results were hERG protect -11, KCNQ1 act inactive, KCNK3 inh inactive, KCNK9 block inactive, KCNQ1 block inactive and Kir21 inh 0.67.
For COC(=O)c1ccc(NC(=O)CCCN2C(=O)NC(C)(C)C2=O)cc1 the results were KCNK3 inh inactive.
For CSCCC(NC(=O)c1cccc(C)c1)C(=O)NNC(=O)c1cccs1 (stereo unspecified) the results were KCNK3 inh inactive.
Screening Cc1nc(-c2cccc(NC(=O)C(C)Oc3ccccc3)c2)cs1 (stereo unspecified) returned hERG protect -8, KCNQ1 act inactive, KCNK3 inh inactive, KCNK9 block inactive, KCNQ1 block inactive and Kir21 inh -0.28.
O=C(/C=C/c1ccc2c(c1)OCO2)Nc1ccc(Cl)cn1 was read as hERG protect -13, KCNQ1 act inactive, KCNK3 inh inactive, KCNK9 block inactive, KCNQ1 block inactive and Kir21 inh 0.04.
For c1ccc(OCCOc2ccccc2-c2nnco2)cc1 the results were hERG protect 2, KCNQ1 act inactive, KCNK3 inh inactive, KCNK9 block -8.4*, KCNQ1 block inactive, Kir21 inh -1.4, KCNK9 inh conf inactive, Kir2-1 spec inactive and KCNK9 uninduced 28%*.
For COC1=NC(=C(c2ccccc2)c2ccccc2)OC1=O the results were KCNK3 inh inactive.
COc1cccc(NC(=O)COC(=O)CCC(=O)c2cccs2)c1 was read as KCNK3 inh inactive.
Screening Cc1cccc2nc(CSCc3ccco3)cn12 returned hERG protect -7, KCNQ1 act inactive, KCNK3 inh inactive, KCNK9 block inactive, KCNQ1 block inactive and Kir21 inh 0.13.
For CSc1nc2ccccc2cc1/C=C(\C#N)c1ccccc1 the results were hERG protect -5, KCNQ1 act inactive, KCNK3 inh inactive, KCNK9 block -13*, KCNQ1 block inactive, Kir21 inh 0.69, KCNK9 inh conf 54%*, Kir2-1 spec inactive and KCNK9 uninduced 42%*.
For Cc1ccc(-c2ccc(C(=O)Nc3cccc(F)c3)o2)c2ccccc12 the results were hERG protect -17, KCNQ1 act inactive, KCNK3 inh inactive, KCNK9 block inactive, KCNQ1 block inactive, Kir21 inh 1.5, KCNK9 inh conf inactive, Kir2-1 spec inactive and KCNK9 uninduced inactive.
For NS(=O)(=O)c1cccc(NC(=O)CSc2nnc(-c3ccccc3F)n2C2CC2)c1 the results were hERG protect -14, KCNQ1 act inactive, KCNK3 inh inactive, KCNK9 block inactive, KCNQ1 block inactive and Kir21 inh 0.11.
c1ccc(OCCOc2ncnc3ccccc23)cc1 was read as hERG protect -11, KCNQ1 act inactive, KCNK3 inh inactive, KCNK9 block inactive, KCNQ1 block inactive and Kir21 inh -1.5.
Screening COc1cccc(CN2CCN(Cc3ccccc3C(F)(F)F)CC2)c1 returned hERG protect -10, KCNQ1 act inactive, KCNK3 inh inactive, KCNK9 block inactive, KCNQ1 block inactive, Kir21 inh -0.34, KCNK9 inh conf inactive, Kir2-1 spec inactive and KCNK9 uninduced inactive.
`COC(=O)c1nc(NC(=S)NC(=O)c2cccs2)sc1C` gave hERG protect -4, KCNQ1 act inactive, KCNK3 inh inactive, KCNK9 block inactive, KCNQ1 block inactive and Kir21 inh 1.2.
CCc1ccc(-c2cc(C)no2)cc1S(=O)(=O)N1CCN(c2ccc(F)cc2)CC1 was read as hERG protect -13, KCNQ1 act inactive, KCNK3 inh inactive, KCNK9 block inactive, KCNQ1 block inactive and Kir21 inh -0.95.
For CC1=C(C(=O)N2CCCC(N3CCN(c4cccc(Cl)c4)CC3)C2)OCCO1 (stereo unspecified) the results were hERG protect -9, KCNQ1 act inactive, KCNK3 inh inactive, KCNK9 block inactive, KCNQ1 block inactive and Kir21 inh -0.08.
CCc1ccc(C2C(C#N)=C(N)SC(N)=C2C#N)cc1 was read as hERG protect -13, KCNQ1 act inactive, KCNK3 inh inactive, KCNK9 block inactive, KCNQ1 block inactive and Kir21 inh -1.3.
`COc1ccc(C2C=C(Nc3ccccc3)C(=O)N2c2ccccc2)cc1OC` (stereo unspecified) gave hERG protect -7, KCNQ1 act inactive, KCNK3 inh inactive, KCNK9 block -11*, KCNQ1 block inactive, Kir21 inh -1.4, KCNK9 inh conf 62%*, Kir2-1 spec inactive and KCNK9 uninduced 34%*.
